Laboratory results: ChEMBL document CHEMBL1143287, “Quinazolin-2-ylamino-quinazolin-4-ols as novel non-nucleoside inhibitors of bacterial DNA polymerase III” (Bioorg Med Chem Lett, 2009)
In brackets after ≈: the same amount, converted by molar mass. Activity calls are given as the source filed them. No cut-off for these calls is given here.

Tests used:
[1] = Inhibition of mammalian DNA polymerase […] delta
[2] = tested on: Staphylococcus aureus; assay: Antibacterial activity against Staphylococcus aureus ATCC 29213 by broth microdilution assay in presence of 50% human serum; assay type: functional
[3] = (§1) Inhibition of Streptococcus pyogenes DNA polymerase 3
How it was run: (§2)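 S. pyogenes DNA polymerase III holoenzyme system reconstituted in 96- or 384-well format; inhibition read as prevention of duplex DNA formation, detected by fluorescence.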

[4] = tested on: Streptococcus pneumoniae; assay: Antibacterial activity against Streptococcus pneumoniae ATCC 49619 by broth microdilution assay; assay type: functional
[5] = tested on: Staphylococcus aureus; assay: Antibacterial activity against Staphylococcus aureus ATCC 29213 by broth microdilution assay; assay type: functional
[6] = tested on: Staphylococcus aureus; assay: Antibacterial activity against Staphylococcus aureus infected in mouse assessed as protection against bacterial infection at 25 mg/kg, ip administered as single dose measured 1 hr postinjection; assay type: functional; details: route intraperitoneal
[7] = tested on: Streptococcus pyogenes; assay: as §1; how it was run: as §2

| SMILES | MIC [2] | IC50 [3] | IC50 [1] | also measured |
| --- | --- | --- | --- | --- |
| COc1ccc2nc(Nc3nc(O)c4cccc(OC)c4n3)nc(C)c2c1 | 2 µg/mL | > 100000 nM |  | Activity [1]: inactive |
| COc1ccc2c(C)nc(Nc3nc(O)c4ccccc4n3)nc2c1 |  | 70000 nM |  | MIC [4]: 32 µg/mL (≈ 96 µM); MIC [5]: 32 µg/mL (≈ 96 µM) |
| COc1ccc2nc(Nc3nc(O)c4cc([N+](=O)[O-])ccc4n3)nc(C)c2c1 |  | 8700 nM | 14900 nM |  |
| COc1ccc2nc(Nc3nc(O)c4ccc(N)cc4n3)nc(C)c2c1 | 1 µg/mL | 4700 nM | 4900 nM |  |
| Cc1ccc2nc(Nc3nc(O)c4ccccc4n3)nc(C)c2c1 |  | 209000 nM |  | MIC [4]: 16 µg/mL (≈ 50.4 µM); MIC [5]: 32 µg/mL (≈ 101 µM) |
| COc1ccc2nc(Nc3nc(O)c4ccc(F)cc4n3)nc(C)c2c1 | 64 µg/mL | 77800 nM | 1900 nM |  |
| COc1ccc2nc(Nc3nc(O)c4ccc(Cl)cc4n3)nc(C)c2c1 |  | > 100000 nM |  | Activity [1]: inactive; Activity [2]: inactive |
| COc1ccc2nc(Nc3nc(O)c4ccccc4n3)nc(C)c2c1 |  | 4800 nM |  | MIC [4]: 0.25 µg/mL (≈ 0.75 µM); MIC [5]: 0.5 µg/mL (≈ 1.5 µM) |
| COc1cc2nc(N(C)c3nc(OC)c4ccccc4n3)nc(C)c2cc1OC |  |  |  | Activity [7]: inactive |
| Cc1cc2nc(Nc3nc(O)c4ccccc4n3)nc(C)c2cc1C |  | 27100 nM |  | MIC [4]: 1 µg/mL (≈ 3.02 µM); MIC [5]: > 64 µg/mL |
| COc1ccc2nc(Nc3nc(O)c4ccc([N+](=O)[O-])cc4n3)nc(C)c2c1 | 64 µg/mL | > 100000 nM | 400 nM |  |
| COc1cc2nc(Nc3nc(OC)c4ccccc4n3)nc(C)c2cc1OC |  |  |  | Activity [7]: inactive |
| COc1ccc2nc(Nc3nc(O)c4ccc(NC(C)=O)cc4n3)nc(C)c2c1 |  | 5500 nM | 5000 nM |  |

Continued by falling IC50 [3], values first:

| MIC [2] | IC50 [3] | IC50 [1] | SMILES | also measured |
| --- | --- | --- | --- | --- |
| 2 µg/mL | 3800 nM | 1800 nM | COc1ccc2c(O)nc(Nc3nc(C)c4cc(OC)ccc4n3)nc2c1 |  |
| 1 µg/mL | 3700 nM | 2000 nM | COc1ccc2nc(Nc3nc(O)c4ccc(C)cc4n3)nc(C)c2c1 | Activity [6]: 50% |
|  | 3100 nM |  | COc1cccc2c(C)nc(Nc3nc(O)c4ccccc4n3)nc12 | MIC [4]: 0.25 µg/mL (≈ 0.75 µM); MIC [5]: 0.5 µg/mL (≈ 1.5 µM) |
| 2 µg/mL | 2800 nM | 1700 nM | COc1ccc2nc(Nc3nc(O)c4cc(C)ccc4n3)nc(C)c2c1 |  |
|  | 2000 nM |  | COc1cc2nc(Nc3nc(O)c4ccccc4n3)nc(C)c2cc1OC | MIC [4]: 1 µg/mL (≈ 2.75 µM); MIC [5]: 4 µg/mL (≈ 11 µM) |
| 2 µg/mL | 700 nM | 1200 nM | COc1ccc2nc(Nc3nc(O)c4c(C)cccc4n3)nc(C)c2c1 |  |
| 2 µg/mL | 600 nM | 1000 nM | COc1ccc2nc(Nc3nc(O)c4c(OC)cccc4n3)nc(C)c2c1 |  |
| 1 µg/mL | 560 nM | 900 nM | COc1ccc2nc(Nc3nc(O)c4c(Cl)cccc4n3)nc(C)c2c1 |  |
| 1 µg/mL | 500 nM | 200 nM | CNc1ccc2c(O)nc(Nc3nc(C)c4cc(OC)ccc4n3)nc2c1 |  |
| 1 µg/mL | 400 nM | 400 nM | CCNc1ccc2c(O)nc(Nc3nc(C)c4cc(OC)ccc4n3)nc2c1 |  |
| 2 µg/mL | 400 nM | 400 nM | COc1ccc2nc(Nc3nc(O)c4ccc(N(C)C)cc4n3)nc(C)c2c1 |  |
